ChEMBL document CHEMBL3352343, “Structure-activity relationships of oxysterol-derived pharmacological chaperones for Niemann-Pick type C1 protein” (Bioorg Med Chem Lett, 2014)

Tested on: T1, NPC1-like intracellular cholesterol transporter 1 (Homo sapiens), Q9UHC9 [I1061T]
T1 sequence (whole entry): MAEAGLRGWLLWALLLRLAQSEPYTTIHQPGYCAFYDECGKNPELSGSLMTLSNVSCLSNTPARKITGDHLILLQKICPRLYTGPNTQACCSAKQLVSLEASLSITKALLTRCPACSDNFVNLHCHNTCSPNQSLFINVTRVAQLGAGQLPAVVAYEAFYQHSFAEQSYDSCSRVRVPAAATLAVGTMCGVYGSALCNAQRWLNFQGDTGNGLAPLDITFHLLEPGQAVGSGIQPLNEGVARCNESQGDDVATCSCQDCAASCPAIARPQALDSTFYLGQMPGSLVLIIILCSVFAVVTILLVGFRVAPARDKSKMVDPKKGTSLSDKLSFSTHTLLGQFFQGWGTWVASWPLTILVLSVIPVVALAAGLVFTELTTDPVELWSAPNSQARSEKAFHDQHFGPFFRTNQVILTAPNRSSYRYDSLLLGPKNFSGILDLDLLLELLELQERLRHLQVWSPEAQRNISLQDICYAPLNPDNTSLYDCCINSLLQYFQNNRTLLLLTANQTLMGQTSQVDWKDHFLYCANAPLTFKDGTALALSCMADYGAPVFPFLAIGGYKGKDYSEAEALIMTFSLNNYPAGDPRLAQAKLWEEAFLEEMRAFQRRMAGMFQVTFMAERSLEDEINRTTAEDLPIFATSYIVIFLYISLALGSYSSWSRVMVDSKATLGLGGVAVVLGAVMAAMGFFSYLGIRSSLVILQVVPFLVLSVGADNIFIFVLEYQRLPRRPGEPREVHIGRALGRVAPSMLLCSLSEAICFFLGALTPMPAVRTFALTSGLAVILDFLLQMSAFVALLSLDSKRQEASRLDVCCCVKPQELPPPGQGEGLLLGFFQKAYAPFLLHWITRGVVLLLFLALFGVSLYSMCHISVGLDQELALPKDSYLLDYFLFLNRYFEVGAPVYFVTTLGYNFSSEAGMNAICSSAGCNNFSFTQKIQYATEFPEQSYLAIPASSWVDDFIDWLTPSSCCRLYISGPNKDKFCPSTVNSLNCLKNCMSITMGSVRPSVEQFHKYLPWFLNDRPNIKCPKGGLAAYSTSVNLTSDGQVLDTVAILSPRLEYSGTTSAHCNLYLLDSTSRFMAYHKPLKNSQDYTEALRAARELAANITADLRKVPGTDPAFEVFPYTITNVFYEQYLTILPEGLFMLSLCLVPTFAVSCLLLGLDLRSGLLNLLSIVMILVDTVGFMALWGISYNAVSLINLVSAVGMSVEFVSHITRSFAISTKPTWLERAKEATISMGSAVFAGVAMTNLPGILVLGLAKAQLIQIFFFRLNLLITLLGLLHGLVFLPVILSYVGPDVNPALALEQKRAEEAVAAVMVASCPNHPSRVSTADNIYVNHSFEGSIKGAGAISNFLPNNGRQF
Test: Binding affinity to FLAG/tGFP-tagged NPC1 I1061T mutant (unknown origin) expressed in HEK293 cells assessed as localization after 24 hrs by fluorescence microscopy
Assay type: cell-based
Summary of the method: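 HEK293 cells stably expressing NPC1 I1061T-tGFP were exposed to compound for 24 h, fixed, and nuclei stained with Hoechst 33342. In the images, each cell was scored by tGFP pattern: ER 0, mixed ER+vesicle 0.5, vesicular 1. Scores were averaged to give the vesicular-localization percentage, and EC50 was taken from concentration-response. Data are mean ± standard deviation of three independent experiments.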

Compound: C[C@H](CCCC(C)(C)O)[C@H]1CC[C@H]2[C@@H]3CC=C4C[C@@H](O)CC[C@]4(C)[C@H]3CC[C@]12C
- Activity: Dose-dependent effect
